This series in a line: Toxicity liver stage against HepG2, at 10uM. Type of series: cell-based. Also noted: test concentration 10 uM, cell line HepG2-A16-CD81EGFP. The settings on record: human, HepG2-A16-CD81EGFP cells; read-out: INHIBITION
The method in brief: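 Uninfected HepG2-A16-CD81EGFP cells, 3 × 10^3 per well, 1536-well, plated on prespotted compound at 10 μM final, parasite-free screening media added to match infected plates; puromycin 10 μM positive, DMSO 0.5% negative; run in parallel with 48 h PbLuc assay at 37 °C, 5% CO2; viability by CellTiter-Glo luminescence, normalized to controls.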

For the compound `Cc1ccc(N2CCCC3(CCN(C(=O)c4sccc4C)C3)C2)nn1` (stereo not given), the cytotoxicity at 10 µM was -107%.

Consider `CCc1nccn1-c1cncc(C2CCCN2CC(=O)N2CCCC2)n1` (stereo not given), for which the cytotoxicity at 10 µM turned out to be 0.193%. In the case of `Cc1noc(C)c1CN1CCC2(CC1)CN(c1ccccn1)CCO2` it was -3%; in that of `O=C1c2cc(Br)cc(Br)c2OCC1(CN1CCCC1)CN1CCCC1`, -7.83%; in that of `O=C(NCc1ccnc(O)c1)NCC1CCCC1`, 3.57%. As for `Cc1ccnc(CNC(=O)C2CC(=O)N(CCN(C)C)C2)c1` (stereo not given), the cytotoxicity at 10 µM is -5.79%.

With `Cc1cc(Cn2cncc(Br)c2=O)on1`, the cytotoxicity at 10 µM stood at 15.2%. Take `CC(C)(C)c1ncc(C(=O)NCCSc2ccccn2)c(O)n1`: the cytotoxicity at 10 µM is -0.494%. For the compound `CN(CCn1cnnc1)S(=O)(=O)c1ccc(C(F)(F)F)nc1`, the cytotoxicity at 10 µM amounted to 6.71%. Regarding `COc1c(C2CCCN2CC(=O)N(C)Cc2ccco2)c(C)nn1C` (stereo not given), the cytotoxicity at 10 µM is -3.13%. `O=C(Cc1ccc(-n2cccn2)cc1)N1CCCC(n2cccn2)C1` (stereo not given): the cytotoxicity at 10 µM turned out to be 4.6%. In the case of `c1cc(-c2cnccn2)cc(-c2ccn(CCN3CCCC3)n2)c1`, the cytotoxicity at 10 µM was -11.5%.

Regarding `Cn1cc(C[C@H]2[C@H](N3CCOCC3)CCN2C2CCOCC2)cn1`, the cytotoxicity at 10 µM was determined as 5.13%.

Regarding `Cc1noc(C)c1CN(C)C(=O)c1ccc(NC2CC2)nc1`, the cytotoxicity at 10 µM was -4.94%.

Regarding `Cn1ccc(C(=O)NCCOc2ccc3c(c2)CCC3)cc1=O`, the cytotoxicity at 10 µM was 3.68%. To `Cc1ccccc1NC(=O)N1CC[C@@H]2CN(CC(C)C)S(=O)(=O)[C@@H]2CC1` belongs -0.567%; to `Cc1nc(O)cc(CN2C[C@H](NC(=O)C3CCC3)[C@@H](C3CC3)C2)n1`, 0.675%. To `CCOCC1CN(Cc2ccc3c(c2)OCO3)Cc2nccn2C1` (stereo not given) belongs -126%. `COc1cccc(Cn2[nH]c(C)c3c(NC(=O)C(C)OC)nnc2-3)c1` (stereo not given): the cytotoxicity at 10 µM is -2.03%. In the case of `CNC(=O)c1ccc(NC(=O)NC(C)c2cc(C)oc2C)cc1` (stereo not given) it was -12.8%; in that of `CCOCC1CN(S(C)(=O)=O)Cc2cnn(CC3CCOCC3)c21` (stereo not given), -0.851%.

Consider `Cc1c[nH]c(CN(C)C(=O)CCn2cnc3ccccc32)n1`, for which the cytotoxicity at 10 µM came to 9.67%. As for `CS(=O)(=O)N1CCCCC12CCN(c1nncs1)CC2`, the cytotoxicity at 10 µM stood at 10.6%. To `COc1cc(N2CCCn3cnc(COCCO)c3C2)ncn1` belongs -3.61%; to `CN(Cc1cc(F)cc2cccnc12)CC1CCN(CCO)CC1`, 1.9%. `COc1cccc(CNC(=O)CCNS(=O)(=O)c2ccc(C)cc2)c1`: the cytotoxicity at 10 µM is -137%.

On to `Cc1c[nH]c(CN(C)C(C(=O)O)c2c(F)cccc2Cl)n1` (stereo not given), for which the cytotoxicity at 10 µM was -41.7%. With `Cc1nc2c(c(NC3CC3)n1)CCN(C(=O)C(C)(C)O)CC2`, the cytotoxicity at 10 µM was 4.24%. To `c1cc(-c2c[nH]c([C@@H]3COCCN3CC3CC3)n2)ccn1` belongs 6.82%. For `Cc1cc(C)nc(N2CCC(Cn3cc(C(=O)N(C)C)cn3)CC2)n1`, the cytotoxicity at 10 µM stood at 6.28%. In the case of `Cc1cc(N(C)C)nc(N2CCn3c(nnc3C(C)C)C2)n1` it was 19%; in that of `COC(=O)C1(C)CCN(C(=O)NCCc2c(C)[nH]c3ccccc23)C1` (stereo not given), 0.807%; in that of `CN(C)c1nccnc1C1CCCN(c2cnccn2)C1` (stereo not given), -4.92%. Turning to `Cc1cc(NC(=O)CNC2CCc3nc(C(C)C)nn3C2)no1` (stereo not given), the cytotoxicity at 10 µM is -3.87%.

`CN1C[C@@H](C(=O)N2CCCOCC2)[C@@]2(CCc3ccccc3C(=O)N2)C1`: the cytotoxicity at 10 µM is 8.64%. To `O=C(CC[C@@H]1CCCN2CCCC[C@H]12)NCCc1cc(O)ncn1` belongs -1.91%; to `CC(C)c1nccn1C1CCCN(C(=O)c2cccc3c2OCO3)C1` (stereo not given), -7.71%.

Take `Cn1ccnc1-c1noc(NCc2ccc3c(c2)OCCO3)n1`: the cytotoxicity at 10 µM was -0.408%.

As for `COc1ccccc1CC(=O)N1CCCC(n2nc(C)nc2C)C1` (stereo not given), the cytotoxicity at 10 µM was -4.47%. To `OCc1cn([C@@H]2c3ccccc3C3(CCNCC3)[C@H]2O)nn1` belongs -3.45%; to `Cc1ccc(C)c2c(O)cc(CNCCNC(=O)C(C)C)nc12`, -8.14%.

For the compound `CN(C)CCOCC1CN(Cc2ccsc2)Cc2nnn(C)c21` (stereo not given), the cytotoxicity at 10 µM stood at 14.1%. To `COCC(=O)N1CCCC(c2cc(C(F)F)n3ncnc3n2)C1` (stereo not given) belongs -8.43%; to `COC(=O)C(C)(C)NC(=O)c1scnc1Cl`, -2.31%. To `NC(=O)c1csc(N2C[C@@H](CN3CCOCC3)[C@@H](CO)C2)n1` belongs 2.97%; to `COCCN1CCC(Cc2cncc(-c3ccc(C(=O)O)cc3)n2)C1` (stereo not given), -0.413%.

`O=C([C@H]1CCCO1)N1CCN(CCn2cccn2)c2ncccc2C1`: the cytotoxicity at 10 µM is -106%. To `CN1CCc2c(C#N)c(NCCc3ccccc3)n3cnnc3c2C1` belongs 12.4%; to `Cn1ccc2cc(C(=O)Nc3nc[nH]n3)ccc21`, 1.69%.

With `O=C(NCCC1=CCCCC1)c1cc(-c2ccc(O)cc2)n[nH]1`, the cytotoxicity at 10 µM is 38.8%. To `O=C(Nc1nccs1)NC1CCN(CC2CCCC2)CC1` belongs -8.07%. With `Cc1c(C(C)Nc2ncnc3sccc23)cnn1C` (stereo not given), the cytotoxicity at 10 µM stood at 40.1%. Take `CC(=O)c1c(C)cc(C)c(Cn2ccnc2S(C)(=O)=O)c1C`: the cytotoxicity at 10 µM was -0.657%. In the case of `Cc1ccc2nnc(C(=O)NCCCn3cccn3)nc2c1` it was -7.93%. To `O=C(CCc1ccsc1)NCc1ccnc(OC2CCOCC2)c1` belongs 5.92%; to `c1cc2c(cc1CN1CC[C@H]3CO[C@H](CN4CCCC4)[C@H]3C1)OCO2`, 0.355%; to `CCN1CCOCC2(CCCN(C(=O)c3cnccn3)C2)C1` (stereo not given), 6.21%. In the case of `O=C(CCc1nccs1)N1CCN(c2ccc(Br)cn2)CC1` it was -2.65%; in that of `COCC(=O)Nc1ccc(Sc2nncn2C)c(Cl)c1`, -5.48%; in that of `Cc1cc(C)cc(CN2C[C@@H]3OCCN(CC(=O)N(C)C)[C@@H]3C2)c1`, -92.9%. For the compound `Cc1cnn(CC2CN(Cc3nc(C4CC4)no3)CCO2)c1` (stereo not given), the cytotoxicity at 10 µM was -4.26%. Regarding `COCCOCC(=O)Nc1cccc(CN(C)C(C)=O)c1`, the cytotoxicity at 10 µM is -126%. In the case of `Cc1cc(C(=O)NCC2CCCO2)c(C)n1-c1cccnc1` (stereo not given) it was 4.95%; in that of `COc1ccc(-c2cnc(N(C)C)nc2C2CN(C(C)=O)CCO2)cc1` (stereo not given), -31.9%. To `CC(C)CN1CCC(C(=O)NCCNC(=O)c2ccccc2)CC1` belongs 1.22%. To `Cc1ccc(-c2cc(CN(CC(N)=O)CC(C)C)on2)cc1` belongs 10.1%; to `Cn1nc(-c2cccs2)cc1[C@H]1CN2CC[C@H]1C[C@@H]2CNS(C)(=O)=O`, -1.39%. For `CC1(C)CCN(S(=O)(=O)N2CCCC(c3cccc(C(=O)O)c3)C2)CC1` (stereo not given), the cytotoxicity at 10 µM is -0.879%. In the case of `O=C(Cn1cccn1)Nc1ccc(N2CCCCC2)cc1` it was 0.955%; in that of `Cc1cccc2c(=O)n(C(C)Cc3cccnc3)cnc12` (stereo not given), -13.5%.

(Values after ChEMBL document CHEMBL4513216, “Probing the Open Global Health Chemical Diversity Library for Multistage-Active Starting Points for Next-Generation Antimalarials” (ACS Infect Dis, 2020).)
